Results as given in ChEMBL document CHEMBL1131007, “5-Fluoro-2-methyl-N-[4-(5H-pyrrolo[2,1-c]-[1, 4]benzodiazepin-10(11H)-ylcarbonyl)-3-chlorophenyl]benzamide (VPA-985): an orally active arginine vasopressin antagonist with selectivity for V2 receptors” (J Med Chem, 1998).

Legend:
Rattus norvegicus [1] = assay: Urinary osmolality from urine collected from rat at 10 mg/kg
Vasopressin V2 receptor [2] = biological target: Vasopressin V2 receptor (Homo sapiens, UniProt P30518); assay: Displacement of [3H]AVP from human V2 receptor expressed in murine fibroblast cell line (LV2) membranes; assay type: cell-based
Summary of the method: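 Membranes from murine fibroblast line LV2 expressing human V2 receptors; displacement of specific 3H-AVP binding. IC50 given as group mean ± SEM where two or three separate determinations were made.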

Homo sapiens = species on record: Homo sapiens; assay: Relative affinity for human vasopressin receptors V1a and V2
Summary of the method: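 Ratio from IC50 values: V1a by displacement of 3H-AVP or 3H-[d(CH2)5 1Tyr(Me)2,Arg8]-AVP from human platelet membranes; V2 by displacement of 3H-AVP from membranes of murine fibroblast LV2 cells expressing human V2 receptors.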

Vasopressin V1a receptor [3] = biological target: Vasopressin V1a receptor (Homo sapiens, UniProt P37288); assay: Displacement of [3H]AVP from vasopressin receptor (V1a) from human platelet membranes.
Summary of the method: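 Membranes from human platelets; displacement of specific binding of 3H-AVP or 3H-[d(CH2)5 1Tyr(Me)2,Arg8]-AVP at V1a sites. IC50 given as group mean ± SEM where two or three separate determinations were made.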

[4] = biological target: Vasopressin receptor (Rattus norvegicus) (UniProt P48974+P30560+Q00788); assay: Relative affinity for rat vasopressin receptors V1a and V2; assay type: protein assay
Vasopressin V2 receptor [5] = biological target: Vasopressin V2 receptor (Rattus norvegicus, UniProt Q00788); assay: Displacement of [3H]AVP from vasopressin V2 receptor of rat kidney medulla.
Rattus norvegicus [6] = assay: Urinary osmolality from urine collected from rat at 10 mg/kg; assay type: functional
Summary of the method: (§1)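 Conscious rats with free access to water before and during the test, given compound in 20% DMSO in aqueous 2.5% preboiled starch (compound first dissolved in DMSO). Urine volume over 4 h and urinary osmolality (mOsm/kg) measured.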

Rattus norvegicus [7] = assay: Urine volume collected after 10 mg/kg of drug administration into 2 rats.; assay type: functional
Summary of the method: (§2)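 Conscious rats with water access before but not during the test. Given AVP 0.4 μg/kg ip in peanut oil, then deionized water 30 mL/kg by gavage 20 min later, then vehicle or compound 20 min after that. Vehicle was 20% DMSO in 2.5% preboiled starch. Urine volume over 4 h and osmolality measured.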

Rattus norvegicus [8] = assay: Urine volume collected after 10 mg/kg of drug administration into 4 rats.; assay type: functional
Summary of the method: as §2

Rattus norvegicus [9] = assay: Urine volume collected after 3 mg/kg of drug administration into 2 rats.
Rattus norvegicus [10] = assay: Urinary osmolality from urine collected from rat at 3 mg/kg; assay type: functional
Summary of the method: as §1

Vasopressin V1a receptor [11] = biological target: Vasopressin V1a receptor (Rattus norvegicus, UniProt P30560); assay: Displacement of (Phe-3,4,5-H) Vasopressin from V1a receptor from rat liver membranes.; assay type: cell membranes, Membrane
Rattus norvegicus [12] = assay: Urinary osmolality from urine collected from rat at 3 mg/kg in second experiment; assay type: functional
Summary of the method: as §2

Rattus norvegicus [13] = assay: Urinary osmolality from urine collected from rat at 10 mg/kg in second experiment; assay type: functional
Summary of the method: as §2

Rattus norvegicus [14] = assay: Urine volume collected after 3 mg/kg of drug administration into 15 rats; assay type: functional
Summary of the method: as §1

Rattus norvegicus [15] = assay: Urinary osmolality from urine collected from rat at 1 mg/kg; assay type: functional
Summary of the method: as §1

Rattus norvegicus [16] = assay: Urinary osmolality from urine collected from rat at 1 mg/kg in second experiment; assay type: functional
Summary of the method: as §2

Rattus norvegicus [17] = assay: Urine volume collected after 1 mg/kg of drug administration into 6 rats; assay type: functional
Summary of the method: as §1

Rattus norvegicus [18] = assay: Urine volume collected after 1 mg/kg of drug administration into 8 rats. (Conscious rats free access to water before but not during the experiment).; assay type: functional
Summary of the method: as §2

Rattus norvegicus [19] = assay: Urine volume collected after 3 mg/kg of drug administration into 10 rat; assay type: functional
Summary of the method: as §2

Rattus norvegicus [20] = assay: Urine volume collected after 10 mg/kg of drug administration into 13 rats. (Conscious rats free access to water before and after during the experiment); assay type: functional
Summary of the method: as §1

Rattus norvegicus [21] = assay: Urine volume collected after 10 mg/kg of drug administration into 6 rats.; assay type: functional
Summary of the method: as §2

Rattus norvegicus [22] = assay: Urine volume collected after 10 mg/kg of drug administration into 3 rats.; assay type: functional
Summary of the method: as §2

Vasopressin V2 receptor (Homo sapiens, UniProt P30518), sequence (P30518 whole entry): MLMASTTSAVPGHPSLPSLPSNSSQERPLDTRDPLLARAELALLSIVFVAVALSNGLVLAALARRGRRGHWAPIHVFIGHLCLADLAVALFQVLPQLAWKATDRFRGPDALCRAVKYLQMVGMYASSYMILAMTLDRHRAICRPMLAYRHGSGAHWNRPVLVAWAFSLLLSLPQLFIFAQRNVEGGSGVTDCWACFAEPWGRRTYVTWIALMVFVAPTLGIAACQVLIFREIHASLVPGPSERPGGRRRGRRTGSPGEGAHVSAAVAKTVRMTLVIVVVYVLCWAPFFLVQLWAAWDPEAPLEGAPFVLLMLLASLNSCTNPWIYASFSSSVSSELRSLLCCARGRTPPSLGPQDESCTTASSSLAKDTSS
Vasopressin V1a receptor (Homo sapiens, UniProt P37288), sequence (P37288 whole entry): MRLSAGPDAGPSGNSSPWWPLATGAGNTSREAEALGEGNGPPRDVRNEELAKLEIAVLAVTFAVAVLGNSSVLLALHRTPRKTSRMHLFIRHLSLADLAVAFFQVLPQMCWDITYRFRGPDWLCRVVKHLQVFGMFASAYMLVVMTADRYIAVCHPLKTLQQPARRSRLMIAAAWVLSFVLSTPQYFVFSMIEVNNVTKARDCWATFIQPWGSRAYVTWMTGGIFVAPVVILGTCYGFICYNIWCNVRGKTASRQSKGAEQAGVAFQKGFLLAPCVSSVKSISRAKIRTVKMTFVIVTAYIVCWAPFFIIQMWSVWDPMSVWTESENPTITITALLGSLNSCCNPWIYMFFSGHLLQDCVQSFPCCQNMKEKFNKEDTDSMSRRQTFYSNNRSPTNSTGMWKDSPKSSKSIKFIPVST
Vasopressin V1a receptor (Rattus norvegicus, UniProt P30560), sequence (P30560 whole entry): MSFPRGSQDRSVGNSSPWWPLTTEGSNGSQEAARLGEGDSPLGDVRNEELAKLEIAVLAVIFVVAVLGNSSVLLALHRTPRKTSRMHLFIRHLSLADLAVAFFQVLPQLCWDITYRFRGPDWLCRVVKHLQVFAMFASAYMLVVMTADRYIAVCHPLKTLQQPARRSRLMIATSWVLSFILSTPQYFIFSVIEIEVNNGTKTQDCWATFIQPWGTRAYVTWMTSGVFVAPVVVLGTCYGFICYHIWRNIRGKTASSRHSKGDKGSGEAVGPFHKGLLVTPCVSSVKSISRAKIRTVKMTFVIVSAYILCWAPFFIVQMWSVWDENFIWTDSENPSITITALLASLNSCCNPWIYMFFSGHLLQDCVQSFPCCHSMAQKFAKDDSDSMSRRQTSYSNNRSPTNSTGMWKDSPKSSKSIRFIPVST
Vasopressin V2 receptor (Rattus norvegicus, UniProt Q00788), sequence (Q00788 whole entry): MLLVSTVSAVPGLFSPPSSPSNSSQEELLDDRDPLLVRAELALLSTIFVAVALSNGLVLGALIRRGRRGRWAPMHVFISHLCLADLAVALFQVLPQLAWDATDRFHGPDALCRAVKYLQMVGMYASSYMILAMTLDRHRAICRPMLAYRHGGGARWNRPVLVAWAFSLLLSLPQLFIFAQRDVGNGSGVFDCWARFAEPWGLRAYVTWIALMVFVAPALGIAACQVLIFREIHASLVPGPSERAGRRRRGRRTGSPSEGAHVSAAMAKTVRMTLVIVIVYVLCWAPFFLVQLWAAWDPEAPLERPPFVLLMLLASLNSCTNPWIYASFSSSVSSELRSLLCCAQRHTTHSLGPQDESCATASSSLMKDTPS

IC50 (Vasopressin V2 receptor [2]) | Selectivity (Homo sapiens) | IC50 (Vasopressin V1a receptor [3]) | Selectivity [4] | Compound | also measured
0.5 nM | 860 |  |  | Cc1cccc(C(=O)Nc2ccc(C(=O)N3Cc4cccn4Cc4ccccc43)c(Cl)c2)c1C | Osmolality (Rattus norvegicus [1]): 557 mOsmol kg-1
 | 6 | 25 nM |  | Cc1ccc(F)cc1C(=O)Nc1ccc(C(=O)N2Cc3cccn3Cc3ccccc32)cc1Cl | 
2 nM | 8 |  |  | COc1cc(NC(=O)c2cc(F)ccc2C)ccc1C(=O)N1Cc2cccn2Cc2ccccc21 | 
 |  |  | 3 | O=C(Nc1ccc(C(=O)N2Cc3cccn3Cc3ccccc32)cc1)c1ccccc1C(F)(F)F | IC50 (Vasopressin V2 receptor [5]): 10.2 nM
8.3 nM | 530 | 4400 nM |  | O=C(Nc1ccc(C(=O)N2Cc3cccn3Cc3ccccc32)c(Cl)c1)c1cccc(C(F)(F)F)c1F | Osmolality (Rattus norvegicus [6]): 635 mOsmol kg-1; Urine volume (Rattus norvegicus [7]): 10 ml 4hr-1
3.2 nM | 5 | 15 nM | 7 | O=C(Nc1ccc(C(=O)N2Cc3cccn3Cc3ccccc32)cc1)c1ccc(Cl)cc1Cl | IC50 (Vasopressin V2 receptor [5]): 3.1 nM
 | 2 | 6.3 nM |  | O=C(Nc1ccc(C(=O)N2Cc3cccn3Cc3ccccc32)cc1)c1ccc(F)cc1Cl | 
 |  |  | 2 | COc1ccccc1C(=O)Nc1ccc(C(=O)N2Cc3cccn3Cc3ccccc32)cc1 | 
 |  |  | 9 | Cc1ccccc1C(=O)Nc1ccc(C(=O)N2Cc3cccn3Cc3ccccc32)cc1 | IC50 (Vasopressin V2 receptor [5]): 4.1 nM
2 nM | 320 | 640 nM | 5 | O=C(Nc1ccc(C(=O)N2Cc3cccn3Cc3ccccc32)c(Cl)c1)c1ccc(Cl)cc1Cl | Osmolality (Rattus norvegicus [1]): 507 mOsmol kg-1; Urine volume (Rattus norvegicus [8]): 14 ml 4hr-1
2.1 nM | 80 | 120 nM |  | Cc1ccc(F)cc1C(=O)Nc1ccc(C(=O)N2Cc3cccn3Cc3ccccc32)c(C)c1 | 
1 nM | 59 | 59 nM | 12 | Cc1ccccc1C(=O)Nc1ccc(C(=O)N2Cc3cccn3Cc3ccccc32)c(Cl)c1 | 
 |  |  |  | Cc1ccccc1C(=O)Nc1ccc(C(=O)N2CCCC(N(C)C)c3ccccc32)cc1 (stereo unspecified) [MOZAVAPTAN] | Osmolality (Rattus norvegicus [6]): 352 mOsmol kg-1; Urine volume (Rattus norvegicus [9]): 10 ml 4hr-1; Urine volume (Rattus norvegicus [7]): 23 ml 4hr-1; Osmolality (Rattus norvegicus [10]): 850 mOsmol kg-1
 | 17 |  |  | COc1cc(C(=O)N2Cc3cccn3Cc3ccccc32)ccc1NC(=O)c1ccc(Cl)cc1Cl | 
 |  |  | 2 | O=C(Nc1ccc(C(=O)N2Cc3cccn3Cc3ccccc32)cc1)c1ccccc1Cl | IC50 (Vasopressin V2 receptor [5]): 4.6 nM
 |  |  | 2 | COc1cc(Cl)ccc1C(=O)Nc1ccc(C(=O)N2Cc3cccn3Cc3ccccc32)cc1 | IC50 (Vasopressin V1a receptor [11]): 33 nM; IC50 (Vasopressin V2 receptor [5]): 16 nM
4.2 nM | 81 |  |  | Cc1ccc(C)c(C(=O)Nc2ccc(C(=O)N3Cc4cccn4Cc4ccccc43)c(Cl)c2)c1 | 
0.7 nM | 53 | 37 nM |  | O=C(Nc1ccc(C(=O)N2Cc3cccn3Cc3ccccc32)c(Cl)c1)c1ccc(F)cc1Cl | 
 |  |  | 7 | Cc1c(F)cccc1C(=O)Nc1ccc(C(=O)N2Cc3cccn3Cc3ccccc32)cc1 | 
 |  |  | 4 | Cc1cc(C(=O)N2Cc3cccn3Cc3ccccc32)ccc1NC(=O)c1ccc(Cl)cc1Cl | IC50 (Vasopressin V1a receptor [11]): 33 nM; IC50 (Vasopressin V2 receptor [5]): 8 nM
1.2 nM | 192 | 230 nM | 148 | Cc1ccc(F)cc1C(=O)Nc1ccc(C(=O)N2Cc3cccn3Cc3ccccc32)c(Cl)c1 [LIXIVAPTAN] | Osmolality (Rattus norvegicus [12]): 366 mOsmol kg-1; Osmolality (Rattus norvegicus [13]): 302 mOsmol kg-1; IC50 (Vasopressin V1a receptor [11]): 340 nM; Urine volume (Rattus norvegicus [14]): 38 ml 4hr-1; Osmolality (Rattus norvegicus [6]): 188 mOsmol kg-1; Osmolality (Rattus norvegicus [15]): 393 mOsmol kg-1; Osmolality (Rattus norvegicus [16]): 629 mOsmol kg-1; Urine volume (Rattus norvegicus [17]): 24 ml 4hr-1; Urine volume (Rattus norvegicus [18]): 14 ml 4hr-1; Urine volume (Rattus norvegicus [19]): 30 ml 4hr-1; Urine volume (Rattus norvegicus [20]): 43 ml 4hr-1; Urine volume (Rattus norvegicus [21]): 37 ml 4hr-1; Osmolality (Rattus norvegicus [10]): 222 mOsmol kg-1
1.9 nM | 284 | 540 nM |  | Cc1c(F)cccc1C(=O)Nc1ccc(C(=O)N2Cc3cccn3Cc3ccccc32)c(Cl)c1 | Osmolality (Rattus norvegicus [1]): 473 mOsmol kg-1; Urine volume (Rattus norvegicus [22]): 17 ml 4hr-1
1.5 nM |  | 20 nM |  | Cc1ccc(F)cc1C(=O)Nc1ccc(C(=O)N2Cc3cccn3Cc3ccccc32)cc1 | 
 |  |  | 6 | Cc1cccc(C(=O)Nc2ccc(C(=O)N3Cc4cccn4Cc4ccccc43)cc2)c1C | 
